Results: PMC9868104 (Cell chemical biology, 2022)

Key:
[1] = test system: STING signaling (STING, pTBK1, pIRF3); test: STING, pTBK1 and pIRF3 western blot in CT-26 cells; format: cell-based, mouse
Outline: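 Lysates were made in HEPES/Triton buffer with TCEP, protease and phosphatase inhibitors and 30 μM pan-PARP inhibitor, normalized by Bradford, and run on SDS-PAGE and nitrocellulose. Blots were probed overnight at 4°C for STING, phospho-TBK1 Ser172 and phospho-IRF3 Ser396 (1:1000 for both phospho antibodies), with tubulin as loading control, and read by HRP chemiluminescence.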

PARP7 = biological target: T1, PARP7 (Homo sapiens, UniProt Q7Z3E1); test: PASTA biochemical PARP screening assay, PARP7; conditions: in words
T1 sequence (Q7Z3E1 1-657): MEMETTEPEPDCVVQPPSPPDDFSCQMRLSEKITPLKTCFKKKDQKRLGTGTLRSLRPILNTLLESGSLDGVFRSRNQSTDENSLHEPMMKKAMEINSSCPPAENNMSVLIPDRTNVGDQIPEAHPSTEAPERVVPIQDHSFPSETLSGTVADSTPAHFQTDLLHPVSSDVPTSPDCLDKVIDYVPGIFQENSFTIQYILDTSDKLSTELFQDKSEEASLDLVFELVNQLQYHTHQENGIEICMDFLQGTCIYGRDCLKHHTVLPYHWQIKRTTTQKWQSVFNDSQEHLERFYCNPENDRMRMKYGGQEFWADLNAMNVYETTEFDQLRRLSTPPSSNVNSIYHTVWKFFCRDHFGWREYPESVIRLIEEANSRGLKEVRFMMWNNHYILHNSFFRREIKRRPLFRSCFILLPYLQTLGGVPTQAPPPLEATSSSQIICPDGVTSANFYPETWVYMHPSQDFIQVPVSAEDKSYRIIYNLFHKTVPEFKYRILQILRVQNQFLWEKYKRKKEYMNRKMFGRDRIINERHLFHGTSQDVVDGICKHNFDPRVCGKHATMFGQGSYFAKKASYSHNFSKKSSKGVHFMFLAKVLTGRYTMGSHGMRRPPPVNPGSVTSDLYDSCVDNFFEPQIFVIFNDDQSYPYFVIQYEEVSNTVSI

[2] = test system: other PARP family members; test: PASTA family-wide PARP inhibitor screening, other PARP family members; format: biochemical
PARP1 [3] = biological target: T2, PARP1 (Homo sapiens, UniProt P09874); test: PASTA biochemical PARP screening assay, PARP1; conditions: in words
T2 sequence (P09874 whole entry): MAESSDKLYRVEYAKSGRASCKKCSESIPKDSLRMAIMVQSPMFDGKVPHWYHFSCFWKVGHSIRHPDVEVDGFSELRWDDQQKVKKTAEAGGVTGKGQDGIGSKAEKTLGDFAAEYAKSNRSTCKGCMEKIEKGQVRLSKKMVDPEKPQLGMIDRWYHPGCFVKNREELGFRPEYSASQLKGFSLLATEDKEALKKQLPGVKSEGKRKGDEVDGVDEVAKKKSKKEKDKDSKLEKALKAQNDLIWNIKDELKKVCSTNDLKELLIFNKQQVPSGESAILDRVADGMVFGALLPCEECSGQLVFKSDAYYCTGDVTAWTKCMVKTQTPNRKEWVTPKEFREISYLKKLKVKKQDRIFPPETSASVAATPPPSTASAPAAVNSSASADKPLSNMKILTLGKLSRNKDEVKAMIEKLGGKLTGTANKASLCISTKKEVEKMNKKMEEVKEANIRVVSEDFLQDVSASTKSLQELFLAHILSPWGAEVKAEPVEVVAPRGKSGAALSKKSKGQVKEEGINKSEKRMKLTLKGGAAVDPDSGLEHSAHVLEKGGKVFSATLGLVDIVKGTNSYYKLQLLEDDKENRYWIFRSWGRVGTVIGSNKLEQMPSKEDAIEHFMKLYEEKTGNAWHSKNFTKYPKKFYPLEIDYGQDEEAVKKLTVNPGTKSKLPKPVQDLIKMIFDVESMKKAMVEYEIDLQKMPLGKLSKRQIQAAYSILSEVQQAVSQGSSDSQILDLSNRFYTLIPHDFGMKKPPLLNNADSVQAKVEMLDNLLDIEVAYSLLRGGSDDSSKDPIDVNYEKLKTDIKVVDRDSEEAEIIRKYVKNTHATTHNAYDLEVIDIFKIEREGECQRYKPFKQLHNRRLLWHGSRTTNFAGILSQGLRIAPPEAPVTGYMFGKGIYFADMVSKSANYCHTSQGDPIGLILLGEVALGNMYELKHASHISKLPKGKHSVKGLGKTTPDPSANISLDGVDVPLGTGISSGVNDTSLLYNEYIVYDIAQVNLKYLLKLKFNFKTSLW

PARP2 = PARP2 (Homo sapiens, UniProt Q9UGN5); test: PASTA biochemical PARP screening assay, PARP2; conditions: in words
PARP2, sequence (Q9UGN5 whole entry): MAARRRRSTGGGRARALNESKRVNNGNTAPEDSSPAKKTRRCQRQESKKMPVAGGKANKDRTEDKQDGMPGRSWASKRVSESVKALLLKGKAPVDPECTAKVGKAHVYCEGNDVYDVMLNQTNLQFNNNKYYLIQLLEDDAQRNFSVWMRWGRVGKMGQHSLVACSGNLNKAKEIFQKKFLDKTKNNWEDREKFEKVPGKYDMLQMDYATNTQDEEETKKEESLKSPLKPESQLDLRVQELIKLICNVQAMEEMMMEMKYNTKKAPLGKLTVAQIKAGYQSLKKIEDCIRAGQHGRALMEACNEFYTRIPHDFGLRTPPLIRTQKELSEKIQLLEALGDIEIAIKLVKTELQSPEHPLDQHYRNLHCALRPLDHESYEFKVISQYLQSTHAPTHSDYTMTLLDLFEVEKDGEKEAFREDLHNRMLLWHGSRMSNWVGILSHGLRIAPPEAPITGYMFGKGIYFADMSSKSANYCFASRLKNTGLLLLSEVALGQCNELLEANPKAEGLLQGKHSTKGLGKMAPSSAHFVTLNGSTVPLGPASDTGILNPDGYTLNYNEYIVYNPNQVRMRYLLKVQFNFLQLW

[4] = test system: ISRE luciferase reporter (type I interferon); test: ISRE luciferase assay in ISRE-Luc CT-26 cells; format: cell-based, mouse; conditions: 18 h, saturating doses
Outline: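 ISRE-Luc CT-26 cells were made by lentiviral ISRE-luciferase transduction with 8 μg/mL polybrene and kept under 20 μg/mL puromycin. 1.0 × 10^4 ISRE-Luc or WT CT-26 cells were grown overnight. Test compound was serially diluted in DMSO, then in medium, and added for 18 h. Lysates were read by ONE-Glo luminescence (2 s integration), with the WT CT-26 signal subtracted as background. Curves were four-parameter fits.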

PARP12 = biological target: T3, PARP12 (Homo sapiens, UniProt Q9H0J9); conditions: in words; cited from earlier work
T3 sequence (Q9H0J9 484-698 limits assumed): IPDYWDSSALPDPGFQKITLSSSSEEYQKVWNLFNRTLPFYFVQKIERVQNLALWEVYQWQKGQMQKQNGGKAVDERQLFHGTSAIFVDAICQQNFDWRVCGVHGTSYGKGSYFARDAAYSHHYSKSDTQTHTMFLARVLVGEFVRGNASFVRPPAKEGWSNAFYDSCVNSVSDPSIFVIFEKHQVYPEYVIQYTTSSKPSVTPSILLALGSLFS

STAT1 and pSTAT1 = test: STAT1 and pSTAT1; format: cell-based, mouse; conditions: CT-26 cells
Outline: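 CT-26 cells at 75% confluency were treated with test compound at 0.01–1 μM for 16 h (dose-response) or at 0.3 μM over 0–24 h (time course); DMXAA (10 μg/ml, 1 h) served as positive control. Lysis buffer contained protease and phosphatase inhibitors plus 30 μM pan-PARP inhibitor. Bradford-normalized lysates were run on SDS-PAGE and nitrocellulose, probed for STAT1 and phospho-STAT1 Tyr701, detected by HRP chemiluminescence, and bands quantified densitometrically.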

secreted IFN-β = test: Interferon-β ELISA, CT-26 cells; format: cell-based, mouse; conditions: 300 nM, 16 h
Outline: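 CT-26 cells were grown in RPMI-1640 + 10% FBS in 6-well plates. After 24 h, medium was replaced and cells were treated for 16 h with 300 nM test compound, with or without the covalent STING inhibitor H-151 (500 nM). Harvested medium was assayed for IFN-β with a mouse IFN-β ELISA kit. Statistics: one-way ANOVA.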

PARP1 [5] = biological target: T2, PARP1; conditions: in words; cited from earlier work
PARP7 protein levels = test: Endogenous PARP7 protein levels in CT-26 cells; format: cell-based, mouse
[6] = test system: CYP1A1 mRNA (AHR target gene); test: CYP1A1 mRNA levels in MEFs; format: cell-based, mouse; conditions: PARP7−/− MEFs, 1 nM TCDD
[7] = increasing concentrations, 16 h

## Cc1ccc2c(=O)c3cccc(CC(=O)O)c3oc2c1C [DMXAA, 5,6-Dimethylxanthenone-4-acetic Acid]
[1]
  STING levels: substantially decreased
  pIRF3: robustly induced
  pTBK1: robustly induced

## N#Cc1ccc(N2CCN(C(=O)c3cc(Cc4n[nH]c(=O)c5ccccc45)ccc3F)CC2)nc1 [Phthal01]
PARP7
  potency against PARP7: double-digit nanomolar
[2]; other than PARP1 and PARP2
  fold more potent against PARP7 compared to all other PARP family members: at least 12 fold
PARP1 [3]
  potency against PARP1: double-digit nanomolar
PARP2
  potency against PARP2: double-digit nanomolar

## C[C@@H](COCCC(=O)N1CCN(c2ncc(C(F)(F)F)cn2)CC1)Nc1cn[nH]c(=O)c1C(F)(F)F [RBN-2397]
[2]; read-out: IC50 most other PARP family members (does not inhibit up to)
  IC50: > 3 µM
[4]
  magnitude of ISRE luciferase response compared to KMR-206: ~ 2 fold
PARP12
  inhibition of PARP12, previous study: double digit nanomolar inhibition
STAT1 and pSTAT1; 300 nM
  time of noticeable increase in STAT1: 16 h
  time of noticeable increase in pSTAT1: 4 h
STAT1 and pSTAT1; [7]
  STAT1 and pSTAT1 levels: dose-dependently increased
Secreted IFN-β
  levels of secreted IFN-β: to a greater extent than KMR-206
PARP1 [5]
  inhibition of PARP1, previous study: double digit nanomolar inhibition
PARP7 protein levels; 0.3 μM time-course
  time of maximal PARP7 protein levels after addition: ~ 16 h
PARP7 protein levels; [7]
  endogenous PARP7 levels: dramatically increased
PARP7 protein levels; saturating doses
  increase in PARP7 protein abundance compared to KMR-206: 2 fold

## Clc1cc2c(cc1Cl)Oc1cc(Cl)c(Cl)cc1O2 [TCDD, 2,3,7,8-tetrachlorodibenzo-p-dioxin]
[6]
  CYP1A1 mRNA levels, TCDD alone: robust induction of CYP1A1
